Measurements gathered from unrelated publications.
Lines come from different studies, so protocols differ.
Target: Activin receptor type-1-like (ACVRL1, Homo sapiens, UniProt P37023)

CO[C@@H](C)c1c(Nc2ccc([C@H](N(C)C(=O)C3CCS(=O)(=O)CC3)C(F)(F)F)cc2)cnc2cc(Cl)nn12 — remaining binding (cell-free assay; competition with immobilised ligand; 1 µM): 100%
Nc1ncnc2occ(-c3ccc(NC(=O)Nc4cc(C(F)(F)F)ccc4F)cc3)c12 — remaining signal (cell-free assay; 20 µM): 100%
COc1cc2c(N3CCN(C(=O)Nc4ccc(OC(C)C)cc4)CC3)ncnc2cc1OCCCN1CCCCC1 — remaining signal (cell-free assay; 0.5 µM): 102%
N#Cc1ccc(Nc2ccc3[nH]c(=O)[nH]c3c2)c(Cl)c1 — remaining binding (binding; competition with immobilised ligand; 1 µM): 100%
C#Cc1cccc(Nc2ncnc3cc(OCCOC)c(OCCOC)cc23)c1 — remaining signal (cell-free assay; 0.5 µM): 101%
CC(C)(C)c1nc2c(s1)c1nc(N)ncc1c1ccc(NS(=O)(=O)c3c(F)cccc3F)c(F)c12 — remaining activity (enzyme activity; inhibitor; radiometric; 1 µM): 87%
CC(=O)c1c(NS(C)(=O)=O)c2cc(-c3ccc(Cl)cc3)c(-c3ccc(Cl)cc3Cl)nc2n(C)c1=O — remaining binding (cell-free assay; competition with immobilised ligand; 1 µM): 100%
Cc1cc(NC(=O)c2cccc3cc(-c4cccc5[nH]nc(N)c45)ccc23)ccc1F — activity vs control (enzyme activity; inhibitor; 0.1 µM): 143%
CN1CC(Oc2cnc(C#N)cc2-c2ccn3nc(NC(=O)C4CC4)cc3c2)C1 — inhibition (enzyme activity; inhibitor; 1 µM): 4%
O=C(Nc1cnn(-c2csc(C(=O)NC3COC3)c2)c1)Nc1ccccc1Cl — remaining activity (enzyme activity; inhibitor; 5 µM): 107%
N#CCCc1ccc2c(c1)-c1[nH]c3ccc([N+](=O)[O-])cc3c1CC(=O)N2 — remaining signal (cell-free assay; 0.5 µM): 53.6%
CCCCN(CCCC)C(=O)CN1C[C@H](c2cc(OC)c3c(c2)OCO3)[C@@H](C(=O)O)[C@@H]1CC(C)(C)CCC — remaining binding (cell-free assay; competition with immobilised ligand; 1 µM): 100%
Cc1cnc(NC2CCOCC2)nc1-n1cnc(C(=O)NC(CN)c2cc(F)cc(Cl)c2)c1 (stereo not shown) — remaining activity (enzyme activity; inhibitor; radiometric; 1 µM): 100%
CCS(=O)(=O)c1cc2cc(C[C@](O)(CC(C)(C)c3ccc(F)cc3C(N)=O)C(F)(F)F)[nH]c2cn1 — remaining binding (cell-free assay; competition with immobilised ligand; 1 µM): 100%
CCN(CC)CCNC(=O)c1c(C)[nH]c(/C=C2\C(=O)Nc3ccc(F)cc32)c1C — remaining signal (cell-free assay; 0.5 µM): 112%
Cc1sc(C(=O)NC2COC2)cc1-n1cc(NC(=O)Nc2c(F)cccc2Cl)cn1 — remaining activity (enzyme activity; inhibitor; 10 µM): 78.7%
